This is an account of results in ChEMBL document CHEMBL1150326 (Bioorg Med Chem, 2008).

In data set [1] the test system is CCRF-CEM. Nature of the data set: Selectivity ratio of IC50 for vinblastine-resistant human CCRF-CEM cells to IC50 for human CCRF-CEM cells. Type of data set: functional. The essentials: (§1)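 Fold resistance: IC50 in the taxol- or vinblastine-resistant CCRF-CEM subline divided by the IC50 in parent CCRF-CEM.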
Data set [2] deals with CCRF-CEM. Briefly: Cytotoxicity against human CCRF-CEM cells after 72 hrs by XTT assay. It counts as functional, cell-based. The essentials:
(§2)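 Leukaemic CCRF-CEM cells and their taxol- and vinblastine-resistant sublines exposed for 72 h. XTT assay read at 450 and 630 nm after 6 h with phenazine methosulfate-XTT at 37 °C. IC50 obtained by the median-effect principle from six or seven concentrations, in duplicate or triplicate.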
(In general: Formazan colour is commonly taken as a measure of viable cells.)

The nature of data set [3]: Stability in mouse assessed as half life. Type of data set: ADME, organism-based. The conditions noted are these: in vivo.
Data set [4] relates to CCRF-CEM. Briefly: Selectivity ratio of IC50 for taxol-resistant human CCRF-CEM cells to IC50 for human CCRF-CEM cells. It counts as functional. The essentials: as §1
The subject of data set [5] is CCRF-CEM. Briefly: Cytotoxicity against vinblastine-resistant human CCRF-CEM cells after 72 hrs by XTT assay. It counts as functional, cell-based. The essentials: as §2
For data set [6], the system named is CCRF-CEM. Nature of the data set: Cytotoxicity against taxol-resistant human CCRF-CEM cells after 72 hrs by XTT assay. Type of data set: functional, cell-based. The essentials: as §2
For data set [7], the system named is HCT-116. Nature of the data set: Cytotoxicity against human HCT116 cells after 72 hrs by SRB assay. The following applies: HCT-116, 72 h. It counts as functional, cell-based. The essentials: (§3)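 Solid tumour cells (breast MX-1, colon HCT116) exposed for 72 h. Growth measured by SRB assay. IC50 obtained by median-effect plot from six or seven concentrations, in duplicate or triplicate.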
A general note: The SRB assay estimates cell density from bound dye.

The test system of data set [8] is MX1. Nature of the data set: Antitumor activity in human MX1 cells xenografted mouse assessed as complete tumor remission at 75 mg/kg, iv administered in Q2D x 8 schedule. Type of data set: functional, organism-based. More on the design: dose 75 mg/kg. On the technique in general: In xenograft studies the graft and the host belong to different species.
The test system of data set [9] is Mus musculus. Briefly: Toxicity against human MX1 cells xenografted mouse assessed as body weight loss at 75 mg/kg, iv administered in Q2D x 8 schedule. Type of data set: organism-based. More on the design: dose 75 mg/kg, route intravenous. The following applies: in vivo.
Data set [10] deals with MX1. Briefly: Cytotoxicity against human MX1 cells after 72 hrs by SRB assay. Type of data set: functional, cell-based. The conditions noted are these: MX1, 72 h. The essentials: as §3
The test system of data set [11] is NCI-H1299. Nature of the data set: Induction of DNA interstrand cross linking in 20 Gy irradiated human H1299 cells at 200 uM after 1 hr by comet assay. Type of data set: functional. The essentials: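 H1299 cells (2 × 10^5) plated and grown for 32 h at 37 °C in 5% CO2, then drug-treated for 1 h. Cells given 20 Gy irradiation and embedded in 1.2% low-melting agarose for a modified comet assay under subdued light. Tail moment scored in 100 cells. Cross-linking % = [1 − (TMdi−TMcu)/(TMci−TMcu)] × 100. Three experiments, mean ± SD.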

The nature of data set [12]: Chemical stability assessed as half life at 1 mg in DMSO/Tween 80/normal saline solution. It counts as physicochemical. The essentials: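 1 mg of compound held in i.v. vehicle (DMSO/Tween 80/normal saline, 0.5:0.4:1.6 v/v/v). Degradation followed by silica TLC (CHCl3/MeOH 10:1) and confirmed by reversed-phase HPLC.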
In data set [13] the test system is MX1. Nature of the data set: Antitumor activity in human MX1 cells xenografted mouse assessed as complete tumor remission at 30 mg/kg, iv administered in Q2D x 5 schedule. More on the design: dose 30 mg/kg. Type of data set: functional, organism-based.
For data set [14], the system named is Mus musculus. Briefly: Toxicity against human MX1 cells xenografted mouse assessed as body weight loss at 30 mg/kg, iv administered in Q2D x 5 schedule. It counts as organism-based. The conditions noted are these: in vivo. More on the design: dose 30 mg/kg, route intravenous. The essentials: (§4)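 Nude nu/nu male mice (8 weeks or older, 22 g or more) carrying xenografts, given i.v. tail-vein injections in DMSO/Tween 80/saline vehicle, n = 3. Host toxicity taken as body weight change from the initial pretreatment weight, tracked through and after dosing.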

The test system of data set [15] is MX1. Briefly: Antitumor activity in human MX1 cells xenografted mouse assessed as complete tumor suppression at 50 mg/kg, iv administered in Q2D x 8 schedule. It counts as functional, organism-based. More on the design: dose 50 mg/kg.
The test system of data set [16] is MX1. Briefly: Antitumor activity in human MX1 cells xenografted mouse assessed as complete tumor remission at 50 mg/kg, iv administered in Q2D x 8 schedule. It counts as functional, organism-based. More on the design: dose 50 mg/kg.
The subject of data set [17] is Mus musculus. Briefly: Toxicity against human MX1 cells xenografted mouse assessed as body weight loss at 50 mg/kg, iv administered in Q2D x 8 schedule. Type of data set: organism-based. More on the design: dose 50 mg/kg, route intravenous. The following applies: in vivo. The essentials: as §4

Each structure is given as a SMILES string. pIC50: −log10 of the molar value. Calls of active or inactive are those of the source. The rule behind the calls is not given here.

For `OCc1cc(Nc2c3ccccc3nc3ccccc23)cc(OCCN(CCCl)CCCl)c1`, the “Ratio IC50” value in data set [1] amounted to 3.84; in data set [4] it was 0.96. In addition, the pIC50 (commonly −log10 of the IC50, conventionally taken in molar units) is 8.48 in data set [2], 7.89 in data set [5], 8.49 in data set [6] and 8.19 in [7]. Further, the half-life (in general, the time in which the quantity being followed falls by half) in [3] is below 0.0174 days.
Consider `Cc1cc(NC(=O)Nc2ccc(N(CCCl)CCCl)cc2)cc(Nc2c3ccccc3nc3ccccc23)c1`, for which the “Ratio IC50” value in data set [1] is 4.2; in data set [4] it was 2.72. Besides, in data set [8], the result was Active. In addition, the negative logarithm of the IC50 (pIC50) is 6.85 in [2]; 6.28 in data set [10]; 6.23 in data set [5]; 6.42 in data set [6]; 6.09 in [7]. Also, the Activity in data set [9] is listed as 10%.
Regarding `COc1ccc(Nc2c3ccccc3nc3ccccc23)cc1NC(=O)Nc1ccc(N(CCCl)CCCl)cc1`, the “Ratio IC50” value in data set [1] was 7.13; in [4], 4.39. Moreover, the pIC50 is 8.11 in data set [2]; 5.92 in data set [10]; 7.26 in [5]; 7.47 in data set [6]; 6.59 in [7].
Take `COc1ccc(NC(=O)Nc2ccc(N(CCCl)CCCl)cc2)cc1Nc1c2ccccc2nc2ccccc12`: the “Ratio IC50” value in [1] stood at 1.24; in [4], 1.33. Moreover, the negative-log IC50 (pIC50) was 7.35 in data set [2]; 6.23 in [10]; 7.26 in data set [5]; 7.23 in data set [6]; 6.73 in [7].
As to `COc1cc(NC(=O)Nc2ccc(N(CCCl)CCCl)cc2)cc(Nc2c3ccccc3nc3c(C(=O)NCCN(C)C)cccc23)c1`, the “Ratio IC50” value in data set [1] was 72; in [4], 2.29. In addition, the negative-log IC50 (pIC50) in data set [2] is 7.88; in [10], 6.20; in [5] it was 6.02; in [6], 7.52; in [7], 6.96.
In data set [11], `N[C@@H](Cc1ccc(N(CCCl)CCCl)cc1)C(=O)O` [MELPHALAN] yielded an Activity of 47.3%.
As to `COc1ccc(Nc2c3ccccc3nc3c(C)cccc23)cc1NC(=O)Nc1ccc(N(CCCl)CCCl)cc1`, the “Ratio IC50” value in data set [1] is reported as 2.76; in [4], 1.25. The negative logarithm of the IC50 (pIC50) in [2] was 8.04; in data set [10] it was 6.43; in data set [5], 7.61; in data set [6], 7.94; in data set [7] it was 7.13.
Consider `O=C(Nc1ccc(N(CCCl)CCCl)cc1)Nc1c2ccccc2nc2ccccc12`, for which the results for the “Ratio IC50” value in [1] and in data set [4] were 1.65 and 1.68, respectively. The pIC50 in data set [2] was 6.64; in [10], 6.09; in [5] it was 6.42; in data set [6], 6.41; in [7] it was 6.05.
As for `Cc1cccc2c(Nc3cc(CO)cc(NC(=O)Nc4ccc(N(CCCl)CCCl)cc4)c3)c3ccccc3nc12`, the “Ratio IC50” value turned out to be 57.5 in data set [1] and 12.7 in data set [4]. Moreover, the half-life in data set [12] was 59 days. For the same compound, the negative-log IC50 (pIC50) was 7.51 in data set [2]; 6.90 in data set [10]; 5.75 in data set [5]; 6.41 in data set [6]; 6.58 in data set [7]. In addition, the result in [13] was Active. Further, the Activity in data set [14] is 10%.
On to `COc1cc(NC(=O)Nc2ccc(N(CCCl)CCCl)cc2)cc(Nc2c3ccccc3nc3c(C)cccc23)c1`, for which the results for the “Ratio IC50” value in data set [1] and in [4] were 1.46 and 1.68, respectively. Besides, the pIC50 in data set [2] was 7.53; in data set [10], 6.06; in [5], 7.36; in data set [6] it was 7.30; in data set [7] it was 6.62.
For `Cc1ccc(Nc2c3ccccc3nc3ccccc23)cc1NC(=O)Nc1ccc(N(CCCl)CCCl)cc1`, the “Ratio IC50” value in [1] was determined as 2; in data set [4] it was 2.08. Further, the negative-log IC50 (pIC50) in data set [2] was 7.78; in data set [10], 6.23; in data set [5] it was 7.48; in data set [6], 7.46; in data set [7], 6.58.
For the compound `CC(=O)O[C@H]1C(=O)[C@@]2(C)[C@H]([C@H](OC(=O)c3ccccc3)[C@]3(O)C[C@H](OC(=O)[C@H](O)[C@@H](NC(=O)c4ccccc4)c4ccccc4)C(C)=C1C3(C)C)[C@]1(OC(C)=O)CO[C@@H]1C[C@@H]2O` [PACLITAXEL], the figures for the “Ratio IC50” value in data set [1] and in [4] were 980 and 330, respectively. Moreover, the negative logarithm of the IC50 (pIC50) in data set [2] is 8.89; in [10], 7.46; in [5] it was 5.90; in data set [7], 8.89.
With `CC[C@]1(O)C[C@@H]2CN(CCc3c([nH]c4ccccc34)[C@@](C(=O)OC)(c3cc4c(cc3OC)N(C)[C@H]3[C@@](O)(C(=O)OC)[C@H](OC(C)=O)[C@]5(CC)C=CCN6CC[C@]43[C@@H]65)C2)C1` [VINBLASTINE], the pIC50 in data set [10] was 8.54; in [7], 8.74.
For the compound `O=C(Nc1ccc(N(CCCl)CCCl)cc1)Nc1cc(CO)cc(Nc2c3ccccc3nc3ccccc23)c1`, the half-life in data set [12] is 55 days. The result in [15] was Active. For the same compound, the “Ratio IC50” value in data set [4] is 304. In addition, the pIC50 in data set [10] was 6.43; in data set [6], 4.76; in data set [7], 6.67. Besides, the result in data set [16] was inactive. Besides, the Activity in data set [17] worked out at 10%.
Regarding `COc1cc(NC(=O)Nc2ccc(N(CCCl)CCCl)cc2)cc(Nc2c3ccccc3nc3ccccc23)c1`, the “Ratio IC50” value turned out to be 1.46 in [1] and 1.34 in data set [4]. In addition, the negative logarithm of the IC50 (pIC50) is 7.43 in [2]; 5.96 in data set [10]; 7.26 in data set [5]; 7.30 in data set [6]; 6.30 in data set [7].
For the compound `Cc1ccc(NC(=O)Nc2ccc(N(CCCl)CCCl)cc2)cc1Nc1c2cccc(C)c2nc2c(C(=O)NCCN(C)C)cccc12`, the “Ratio IC50” value in [1] is listed as 25.4; in data set [4], 14.7. Besides, the pIC50 in data set [2] is 7.92; in [10], 7.22; in data set [5], 6.52; in [6], 6.76; in data set [7], 7.22.
With `COc1ccc(NC(=O)Nc2ccc(N(CCCl)CCCl)cc2)cc1Nc1c2ccccc2nc2c(C)cccc12`, the “Ratio IC50” value in data set [1] was 1.3; in data set [4], 1.93. The pIC50 in data set [2] is 7.53; in [10] it was 5.74; in data set [5], 7.51; in [6], 7.24; in data set [7] it was 6.24.
As for `Cc1ccc(NC(=O)Nc2ccc(N(CCCl)CCCl)cc2)cc1Nc1c2ccccc2nc2c(C)cccc12`, the “Ratio IC50” value was 2.15 in data set [1] and 2.02 in data set [4]. Further, the pIC50 in [2] is 7.94; in data set [10], 6.23; in [5], 7.61; in [6], 7.64; in data set [7], 6.80.
